From ChEMBL document CHEMBL2086340, “Synthesis and biological evaluation of 2-benzylamino-4(5)-(6-methylpyridin-2-yl)-5(4)-([1,2,4]triazolo[1,5-a]-pyridin-6-yl)thiazoles as transforming growth factor-β type 1 receptor kinase inhibitors” (Eur J Med Chem, 2012)

Columns and labels:
TGF-beta receptor type-1 = biological target: T1, TGF-beta receptor type-1 (Homo sapiens, UniProt P36897); experiment: Inhibition of human recombinant GST-fused ALK5 expressed in Sf9 cells using casein as a substrate by radioisotopic protein kinase assay
T1 sequence (P36897 whole entry): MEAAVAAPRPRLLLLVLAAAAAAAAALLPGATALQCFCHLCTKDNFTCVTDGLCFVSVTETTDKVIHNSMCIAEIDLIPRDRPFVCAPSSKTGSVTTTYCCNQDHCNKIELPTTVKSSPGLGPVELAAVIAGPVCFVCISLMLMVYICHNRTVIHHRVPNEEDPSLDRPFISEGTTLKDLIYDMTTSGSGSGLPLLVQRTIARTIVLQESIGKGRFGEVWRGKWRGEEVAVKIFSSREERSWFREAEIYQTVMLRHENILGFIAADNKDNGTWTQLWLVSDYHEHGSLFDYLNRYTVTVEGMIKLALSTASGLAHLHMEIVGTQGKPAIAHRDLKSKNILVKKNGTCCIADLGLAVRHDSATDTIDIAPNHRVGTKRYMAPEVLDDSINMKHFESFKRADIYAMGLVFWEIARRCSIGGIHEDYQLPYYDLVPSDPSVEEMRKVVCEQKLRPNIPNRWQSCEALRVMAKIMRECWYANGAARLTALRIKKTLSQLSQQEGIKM

[1] = biological target: Mitogen-activated protein kinase 14 (Homo sapiens, UniProt Q16539); experiment: Inhibition of human recombinant p38alpha expressed in Escherichia coli using ATF2 as a substrate by radioisotopic protein kinase assay
Mitogen-activated protein kinase 14, sequence (Q16539 whole entry): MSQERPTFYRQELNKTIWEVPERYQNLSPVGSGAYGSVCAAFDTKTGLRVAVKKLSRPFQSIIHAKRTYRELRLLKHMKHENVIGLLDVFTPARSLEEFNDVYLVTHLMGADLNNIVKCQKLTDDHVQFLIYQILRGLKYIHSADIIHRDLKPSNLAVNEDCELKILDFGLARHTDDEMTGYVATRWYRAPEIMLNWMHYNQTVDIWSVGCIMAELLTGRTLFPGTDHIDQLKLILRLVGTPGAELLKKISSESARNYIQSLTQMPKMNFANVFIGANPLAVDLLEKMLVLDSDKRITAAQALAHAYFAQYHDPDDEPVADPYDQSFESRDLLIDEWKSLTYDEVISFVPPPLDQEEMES

Homo sapiens = species on record: Homo sapiens; experiment: Selectivity index, ratio of IC50 for human recombinant p38alpha to IC50 for human recombinant ALK5
In short: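 Index is IC50(p38α)/IC50(ALK5), each from a radioisotopic ³³P protein kinase assay run by a contract lab. The p38α was untagged human recombinant protein expressed in E. coli and purified on Ni–NTH–agarose, with ATF2 as substrate. The ALK5 kinase domain was human recombinant GST-fusion protein from baculovirus-infected Sf9 cells, with casein as substrate.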

| SMILES | IC50 (TGF-beta receptor type-1) [nM] | IC50 [1] [nM] | Ratio IC50 (Homo sapiens) |
| --- | --- | --- | --- |
| COc1ccc(CNc2nc(-c3cccc(C)n3)c(-c3ccc4ncnn4c3)s2)cc1 | 24.3 | > 10000 | > 412 |
| Cc1cccc(-c2nc(NCc3ccc(C(N)=O)cc3)sc2-c2ccc3ncnn3c2)n1 | 25.7 | > 10000 | > 389 |
| Cc1cccc(-c2[nH]c(Cc3cccc(C(N)=O)c3)nc2-c2ccc3nccnc3c2)n1 | – | – | 28 |
| Cc1cccc(-c2nc(NCc3cccc(C#N)c3)sc2-c2ccc3ncnn3c2)n1 | 9.26 | 3780 | 408 |
| COc1cc(CNc2nc(-c3cccc(C)n3)c(-c3ccc4ncnn4c3)s2)cc(OC)c1 | 16.5 | 7990 | 484 |
| Cc1cccc(-c2nc(NCc3ccc(C#N)cc3)sc2-c2ccc3ncnn3c2)n1 | 30.8 | > 10000 | > 325 |
| Cc1cccc(CNc2nc(-c3cccc(C)n3)c(-c3ccc4ncnn4c3)s2)c1 | 11.2 | 5370 | 479 |
| Cc1cccc(-c2sc(NCc3cccc(C#N)c3)nc2-c2ccc3ncnn3c2)n1 | 25.1 | > 10000 | > 398 |
| Cc1cccc(-c2nc(NCc3cccc(OC(F)(F)F)c3)sc2-c2ccc3ncnn3c2)n1 | 19.3 | 7390 | 383 |
| COc1cccc(CNc2nc(-c3cccc(C)n3)c(-c3ccc4ncnn4c3)s2)c1 | 11.4 | > 10000 | > 877 |
| Cc1cccc(-c2nc(NCc3ccc(Cl)c(Cl)c3)sc2-c2ccc3ncnn3c2)n1 | 21.9 | > 10000 | > 457 |
| Cc1cccc(-c2sc(NCc3ccccc3)nc2-c2ccc3ncnn3c2)n1 | 24.5 | 8820 | 360 |
| COc1ccc(CNc2nc(-c3cccc(C)n3)c(-c3ccc4ncnn4c3)s2)cc1OC | 47.7 | > 10000 | > 210 |
| Cc1cccc(-c2nc(NCc3ccccc3Cl)sc2-c2ccc3ncnn3c2)n1 | 15.5 | 5860 | 378 |
| Cc1cccc(-c2nc(NCc3cccc(F)c3)sc2-c2ccc3ncnn3c2)n1 | 7.01 | 3530 | 504 |
| Cc1cccc(-c2nc(NCc3cc(F)cc(F)c3)sc2-c2ccc3ncnn3c2)n1 | 8.92 | 3820 | 428 |
| Cc1cccc(-c2nc(NCc3ccc(Cl)cc3)sc2-c2ccc3ncnn3c2)n1 | 15.8 | > 10000 | > 633 |
| Cc1cccc(-c2nc(NCc3ccc(OC(F)(F)F)cc3)sc2-c2ccc3ncnn3c2)n1 | 60.9 | > 10000 | > 164 |

| SMILES | IC50 (TGF-beta receptor type-1) [nM] | IC50 [1] [nM] | Ratio IC50 (Homo sapiens) |
| --- | --- | --- | --- |
| Cc1cccc(-c2nc(NCc3cccc(F)c3F)sc2-c2ccc3ncnn3c2)n1 | 29.4 | 7200 | 245 |
| Cc1cccc(-c2nc(NCc3cccc(C)c3C)sc2-c2ccc3ncnn3c2)n1 | 22.1 | > 10000 | > 452 |
| Cc1cccc(-c2nc(NCc3ccccc3F)sc2-c2ccc3ncnn3c2)n1 | 10.4 | > 10000 | > 962 |
| Cc1cccc(-c2nc(NCc3cccc(Cl)c3)sc2-c2ccc3ncnn3c2)n1 | 10.2 | 3280 | 322 |
| Cc1cccc(-c2nc(NCc3cccc(C(N)=O)c3)sc2-c2ccc3ncnn3c2)n1 | 13.6 | 6190 | 455 |
| Cc1cc(C)cc(CNc2nc(-c3cccc(C)n3)c(-c3ccc4ncnn4c3)s2)c1 | 22 | > 10000 | > 455 |
| Cc1cccc(-c2sc(NCc3cccc(C(N)=O)c3)nc2-c2ccc3ncnn3c2)n1 | 12 | > 10000 | > 833 |
| Cc1cccc(-c2nc(NCc3ccccc3C)sc2-c2ccc3ncnn3c2)n1 | 16.9 | > 10000 | > 592 |
| COc1cccc(CNc2nc(-c3cccc(C)n3)c(-c3ccc4ncnn4c3)s2)c1OC | 43.5 | > 10000 | > 230 |
| Cc1cccc(-c2nc(NCc3ccccc3)sc2-c2ccc3ncnn3c2)n1 | 11.3 | 5530 | 489 |
| Cc1cccc(-c2nc(NCc3ccc(F)c(F)c3)sc2-c2ccc3ncnn3c2)n1 | 7.43 | 3580 | 482 |
| Cc1cccc(-c2sc(NCc3ccccc3F)nc2-c2ccc3ncnn3c2)n1 | 21.2 | > 10000 | > 472 |
| Cc1cccc(-c2nc(NCc3cc(Cl)cc(Cl)c3)sc2-c2ccc3ncnn3c2)n1 | 15.1 | > 10000 | > 662 |
| Cc1ccc(CNc2nc(-c3cccc(C)n3)c(-c3ccc4ncnn4c3)s2)cc1 | 8.75 | > 10000 | > 1140 |
| Cc1cccc(-c2nc(NCc3ccc(F)cc3)sc2-c2ccc3ncnn3c2)n1 | 8.61 | 9200 | 1070 |
| Cc1cccc(-c2nc(NCc3ccccc3OC(F)(F)F)sc2-c2ccc3ncnn3c2)n1 | 35.9 | > 10000 | > 279 |
| Cc1cccc(-c2nc(NCc3cccc(Cl)c3Cl)sc2-c2ccc3ncnn3c2)n1 | 34.3 | > 10000 | > 292 |
